What is called IC50 is the concentration at which inhibition is half-maximal. For orientation: half-life means the time needed for the level to fall by half in the phase considered.

The target in one data set is Prothrombin (Homo sapiens, UniProt P00734). Briefly: Inhibitory concentration was measured against thrombin.
The next data set concerns the target Chymotrypsinogen A (Bos taurus, UniProt P00766). As to the kind of experiment: Inhibitory concentration was measured against alpha-chymotrypsin.
The nature of data set [1]: The percent remaining in human plasma after 30 min was determined. It is filed as ADME, cell-free. The settings on record: read-out: Stability. A digest of the protocol: (§1)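 Compound, dissolved in DMSO, was spiked into human plasma and incubated at 37 °C. Stability was read as the percentage of intact compound left after 30 min. Half-life in human plasma was taken from this same incubation.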

In the next data set the target is T1, Chymase (Homo sapiens, UniProt P23946).
T1 sequence (P23946 whole entry): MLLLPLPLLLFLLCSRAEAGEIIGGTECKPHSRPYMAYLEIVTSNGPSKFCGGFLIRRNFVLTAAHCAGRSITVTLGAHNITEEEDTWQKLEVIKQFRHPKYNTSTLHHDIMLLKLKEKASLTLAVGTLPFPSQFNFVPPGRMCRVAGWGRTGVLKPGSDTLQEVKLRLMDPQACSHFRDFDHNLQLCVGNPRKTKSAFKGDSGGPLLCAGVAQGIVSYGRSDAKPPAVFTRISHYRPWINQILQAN
Briefly: Inhibition of human Serine protease chymase.

Another data set has as its target Plasminogen (Rattus norvegicus, UniProt Q01177). As to the kind of experiment: Inhibitory concentration was measured against plasmin.
For another data set, the target named is T2, Neutrophil elastase (Homo sapiens, UniProt P08246).
T2 sequence (P08246 whole entry): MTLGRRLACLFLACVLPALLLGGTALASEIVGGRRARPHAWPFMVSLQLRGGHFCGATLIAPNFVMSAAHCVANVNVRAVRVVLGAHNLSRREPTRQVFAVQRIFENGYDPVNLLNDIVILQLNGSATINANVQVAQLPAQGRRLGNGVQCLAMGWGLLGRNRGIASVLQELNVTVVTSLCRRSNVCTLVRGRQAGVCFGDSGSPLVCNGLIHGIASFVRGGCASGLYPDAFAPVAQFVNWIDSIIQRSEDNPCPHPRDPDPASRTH
As to the kind of experiment: Inhibitory concentration was measured against elastase.

The target in another data set is Serine protease 1 (Homo sapiens, UniProt P07477). Briefly: Inhibitory concentration was measured against trypsin.
Chain of Serine protease 1 (P07477 whole entry): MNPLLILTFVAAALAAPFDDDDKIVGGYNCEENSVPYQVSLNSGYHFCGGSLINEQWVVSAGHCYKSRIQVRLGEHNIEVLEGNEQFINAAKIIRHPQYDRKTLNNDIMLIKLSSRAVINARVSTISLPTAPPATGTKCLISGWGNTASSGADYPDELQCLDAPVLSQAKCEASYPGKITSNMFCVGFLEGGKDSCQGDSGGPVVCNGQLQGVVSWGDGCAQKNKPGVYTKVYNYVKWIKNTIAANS
A short description of data set [2]: The compound was evaluated for its half-life period. In kind it is ADME. The essentials:
as §1

Chain of Plasminogen (Q01177 97-581 limits assumed): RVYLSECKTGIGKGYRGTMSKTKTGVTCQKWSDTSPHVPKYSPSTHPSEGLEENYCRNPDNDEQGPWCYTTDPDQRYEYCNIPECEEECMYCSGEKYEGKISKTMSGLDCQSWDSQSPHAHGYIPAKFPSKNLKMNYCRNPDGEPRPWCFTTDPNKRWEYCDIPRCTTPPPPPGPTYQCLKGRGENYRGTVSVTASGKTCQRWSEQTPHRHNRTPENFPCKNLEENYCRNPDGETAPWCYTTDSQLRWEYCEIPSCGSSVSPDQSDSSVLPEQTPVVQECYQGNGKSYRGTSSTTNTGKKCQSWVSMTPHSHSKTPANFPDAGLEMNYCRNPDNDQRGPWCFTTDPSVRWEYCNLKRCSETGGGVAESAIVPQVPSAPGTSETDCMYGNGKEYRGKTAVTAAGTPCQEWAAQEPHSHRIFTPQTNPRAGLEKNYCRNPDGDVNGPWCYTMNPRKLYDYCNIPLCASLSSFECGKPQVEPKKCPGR
Chain of Plasminogen (Q01177 582-812 limits assumed): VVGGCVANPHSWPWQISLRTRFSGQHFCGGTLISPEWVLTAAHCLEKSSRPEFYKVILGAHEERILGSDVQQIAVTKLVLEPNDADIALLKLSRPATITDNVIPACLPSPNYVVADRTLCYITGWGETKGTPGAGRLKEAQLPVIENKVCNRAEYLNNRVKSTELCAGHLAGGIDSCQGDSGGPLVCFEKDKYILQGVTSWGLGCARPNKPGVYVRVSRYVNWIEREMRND

For the molecule `CCOc1ccccc1C(=O)N[C@]1(OC)C(=O)N2C(C(=O)OCc3ccc(C(=O)O)cc3)=C(CSc3nnnn3C)CO[C@@H]21`, the IC50 against Prothrombin was 3.6 µM; against Chymotrypsinogen A, 0.16 µM; at Chymase, 0.027 µM; at Plasminogen, > 10 µM; at Neutrophil elastase it was 9.5 µM; at Serine protease 1, 2.1 µM. For the same molecule, in data set [1], the remaining at 0.5 h came out at 87%. The half-life in data set [2] is 1.5 h.

With `CO[C@@]1(NC(=O)Cc2ccc(O)cc2)C(=O)N2C(C(=O)OCc3cccc(C)c3)=C(CSc3nnc(C)s3)CO[C@@H]21`, in data set [1], the remaining at 0.5 h was determined as 13%.

With `COc1ccccc1C(=O)N[C@]1(OC)C(=O)N2C(C(=O)OC(c3ccccc3)c3ccccc3)=C(CSc3nnnn3C)CO[C@@H]21`, in data set [1], the remaining at 0.5 h came out at 73%.

On to `CO[C@@]1(NC(=O)c2ccccc2OC(C)C)C(=O)N2C(C(=O)OCc3ccc(C(=O)O)cc3)=C(CSc3nnnn3C)CO[C@@H]21`, for which, in data set [1], the remaining at 0.5 h was 42%.

With `CO[C@@]1(NC(=O)Cc2ccc(O)cc2)C(=O)N2C(C(=O)OC(c3ccccc3)c3ccccc3)=C(CSc3nnnn3C)CO[C@@H]21`, in data set [1], the remaining at 0.5 h came out at 40%.

For `CCCOc1ccccc1C(=O)N[C@]1(OC)C(=O)N2C(C(=O)OCc3ccc(C(=O)O)cc3)=C(CSc3nnnn3C)CO[C@@H]21`, the remaining at 0.5 h in data set [1] came out at 26%.

As for `CO[C@@]1(NC(=O)Cc2ccc(O)cc2)C(=O)N2C(C(=O)OCc3cccc(C)c3)=C(CSc3nnnn3C)CO[C@@H]21`, the remaining at 0.5 h in data set [1] worked out at 10%.

Take `CO[C@@]1(NC(=O)Cc2ccc(O)cc2)C(=O)N2C(C(=O)OCc3cccc(C)c3)=C(CSc3nnnn3CC(=O)O)CO[C@@H]21`: the remaining at 0.5 h in data set [1] was found to be 5%.

With `CO[C@@]1(NC(=O)c2ccccc2Oc2ccccc2)C(=O)N2C(C(=O)OCc3ccc(C(=O)O)cc3)=C(CSc3nnnn3C)CO[C@@H]21`, the remaining at 0.5 h in data set [1] came to 63%.

As to `CO[C@@]1(NC(=O)Cc2ccc(N(C)C)cc2)C(=O)N2C(C(=O)OC(c3ccccc3)c3ccccc3)=C(CSc3nnnn3C)CO[C@@H]21`, in data set [1], the remaining at 0.5 h worked out at 53%.

With `CO[C@@]1(NC(=O)Cc2ccc(O)cc2)C(=O)N2C(C(=O)OCc3cccc(C)c3)=C(C)CO[C@@H]21`, in data set [1], the remaining at 0.5 h is 59%. Further, the IC50 at Chymase is > 10 µM.

Consider `COc1ccccc1C(=O)N[C@]1(OC)C(=O)N2C(C(=O)OCc3ccc(C(=O)O)cc3)=C(CSc3nnnn3C)CO[C@@H]21`, for which the remaining at 0.5 h in data set [1] amounted to 26%.

With `CCC(C)Oc1ccccc1C(=O)N[C@]1(OC)C(=O)N2C(C(=O)OCc3ccc(C(=O)O)cc3)=C(CSc3nnnn3C)CO[C@@H]21` (stereo partly drawn), in data set [1], the remaining at 0.5 h was 39%.

For the molecule `COc1ccccc1C(=O)N[C@]1(OC)C(=O)N2C(C(=O)OCc3cccc(C)c3)=C(CSc3nnnn3CC(=O)O)CO[C@@H]21`, the remaining at 0.5 h in data set [1] was 11%. The half-life in data set [2] was < 0.167 h.

The values above are taken from ChEMBL document CHEMBL1132791, “1-Oxacephem-based human chymase inhibitors: discovery of stable inhibitors in human plasma” (Bioorg Med Chem Lett, 2000).
